# Screens (PubChem)
# PHOSPHO1 block = PHOSPHO1 (human) inhibition | Q8TCT1 | recombinant PHOSPHO1, absorbance phosphatase assay | inhibition, % at 13.3 µM | actives 1.1% (n = 290,000); in the data active = inhibition above about 60%
# hERG rescue = compounds protecting human hERG from proarrhythmic drug block. actives 0.51% (n = 310,000). AID 1511. CHO-hERG, FluxOR thallium flux, dofetilide IC70 present. Q12809. activation (rescue from dofetilide block), less the hit threshold, % at 10 µM;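 active = activation above the mean of controls blocked by dofetilide plus 5 SD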;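 also: thallium influx through hERG after potassium depolarization seen as dye fluorescence rise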
# KCNQ1 act = potentiates or activates the human KCNQ1 potassium channel; P51787; CHO-K1 KCNQ1, thallium flux FluxOR fluorescence; stronger effect = higher value; B-score at 10 µM; actives 0.35% (n = 310,000); AID 2648;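 active = fluorescence ratio B-score, a plate-corrected score, at least three library SD, with initial intensity B-score within 5 SD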
#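 System: Stable KCNQ1 CHO-K1 line | Incubation: 90 min dye loading and 20 min compound exposure, both at room temperature | Measure: Ratio B score | Medium: Assay buffer for compound exposure, DMSO matched across wells | Compound dosing: Single-concentration screen | Probe or stimulus: K+/Tl+ depolarizing stimulus | Measured by: Kinetic FluxOR fluorescence, 10 s baseline plus 110 s post-stimulus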
# KCNK9 inh = blocks the human KCNK9 two-pore domain potassium channel; Q9NPC2; HEK293 KCNK9, FluxOR thallium flux fluorescence; stronger effect = lower value; B-score at 10 µM; actives 1.2% (n = 310,000);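 active = ratio B-score over 3 SD below the library mean, with starting fluorescence within 5 SD of its mean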;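 also: negative B-score means less thallium flux so channel inhibition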
# KCNQ1 inh = human KCNQ1 channel inhibition; P51787; actives 1.3% (n = 310,000); CHO-K1 KCNQ1, FluxOR thallium flux fluorescence; stronger effect = higher value; B-score at 10 µM;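 active = compounds whose thallium flux B-score, printed positive for inhibition, exceeds three library SD while starting fluorescence stays within three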;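 also: channel opened by potassium depolarization with thallium stimulus after 20 min compound exposure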
# KCNK3 block = human KCNK3 channel inhibition, primary screen. CHO-KCNK3 thallium flux, FluxOR fluorescence; stronger effect = lower value. O14649. actives 0.84% (n = 340,000). B-score at 10 µM;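 active = B-score under library mean minus 4 SD, starting fluorescence ratio at most library mean plus 5 SD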;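 also: more negative B-score means stronger inhibition of thallium flux through KCNK3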
# KCNK9 block conf = human KCNK9 inhibitor confirmation; shares compounds with KCNK9 inh; HEK293 KCNK9 cells, FluxOR thallium flux fluorescence; inhibition, % at 10 µM; actives 43% (n = 4,900); AID 492992;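 active = thallium signal inhibited by more than 5 SD of the compound-free buffer control wells, on both duplicate plates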;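 also: 0% = assay buffer control wells without compound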
# Kir2-1 spec = selectivity of KCNK9 modulators against mouse Kir2.1. shares compounds with KCNK9 inh. Kir2.1 cells, FluxOR thallium flux fluorescence. inhibition, % at 10 µM. actives 4% (n = 4,900). AID 492993;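 active = thallium signal drop more than 5 SD beyond the mean of the no-compound control wells, seen in both duplicate plates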;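 also: signal is fluorescence rise after thallium addition divided by baseline fluorescence; plate controls were assay buffer only for no effect and full block by chlorpromazine control for full effect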
# Target sequence (P35561 whole entry, looked up): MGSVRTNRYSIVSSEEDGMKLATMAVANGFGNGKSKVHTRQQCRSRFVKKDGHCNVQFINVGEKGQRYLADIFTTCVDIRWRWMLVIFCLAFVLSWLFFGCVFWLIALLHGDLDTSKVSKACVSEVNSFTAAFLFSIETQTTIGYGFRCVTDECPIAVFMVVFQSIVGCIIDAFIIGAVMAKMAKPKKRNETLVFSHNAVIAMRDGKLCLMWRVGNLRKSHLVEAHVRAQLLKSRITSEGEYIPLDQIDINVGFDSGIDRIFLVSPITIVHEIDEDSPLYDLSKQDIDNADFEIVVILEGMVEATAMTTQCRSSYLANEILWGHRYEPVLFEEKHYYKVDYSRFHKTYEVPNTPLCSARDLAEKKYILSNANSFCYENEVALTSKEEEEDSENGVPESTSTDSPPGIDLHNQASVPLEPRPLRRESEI
# KCNK9 uninduced = non-induced cell nonspecific activity of KCNK9 modulators. shares compounds with KCNK9 inh. non-induced KCNK9-HEK293, FluxOR thallium flux. inhibition, % at 10 µM. actives 40% (n = 4,900);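 active = thallium signal drop beyond 5 SD of the untreated control mean, on both duplicate plates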;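 also: plate controls were buffer only IC0 wells for no effect and SID17386958 at its maximal inhibitory level for full effect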
# * = called active by the depositor; i = inactive; . = no result shown. In the library only some 4% were active in any assay of this set; here they are far more common.
SMILES,PHOSPHO1 block,hERG rescue,KCNQ1 act,KCNK9 inh,KCNQ1 inh,KCNK3 block,KCNK9 block conf,Kir2-1 spec,KCNK9 uninduced
Cc1ccc2nc(NCC(=O)NN)nc(-c3ccccc3)c2c1,4,-5,i,i,i,i,i,i,i
CC(C)OCCCn1c(=NC(=O)c2cccs2)c(C#N)cc2c(=O)n3ccccc3nc21,4,-11,i,-8.5*,i,i,26%*,i,33%*
CCCn1ncc(CN2CCCC(C(=O)c3cccc(OC(C)C)c3)C2)c1C (configuration not stated),0,-9,i,i,i,i,.,.,.
CCC(C)C(=O)Nc1nc(C)c(-c2csc(Nc3cc(OC)ccc3OC)n2)s1 (configuration not stated),62*,-26,i,-11*,i,i,40%*,i,27%*
COc1ccc(CN(C)C(=O)C2CSC3(C)CCC(=O)N23)cc1 (configuration not stated),.,-16,i,i,i,i,.,.,.
COc1ccc(-c2cc(C(F)(F)F)n3ncc(C(=O)N4CCc5ccccc5C4)c3n2)cc1,26,-18,i,i,i,i,.,.,.
CCC(=O)N1c2ccc(S(=O)(=O)N3CCN(c4cc(C)ccc4C)CC3)cc2CC1C (configuration not stated),24,-9,i,i,i,i,i,i,i
CC(=O)N(CCC(Cc1ccccc1)c1ccc2c(c1)OCO2)Cc1ccccc1F (configuration not stated),-1,-6,i,-16*,6*,i,28%*,i,i
CC(NC(=O)C1CCN(S(=O)(=O)c2cccc3nonc23)CC1)c1ccccc1 (configuration not stated),-47,-3,i,i,i,i,.,.,.
CCN1C(=O)[C@H]2[C@@H](c3ccc(C)cc3)N3C(=O)N(c4cccc(Cl)c4)C(=O)[C@@]3(Cc3ccc(Cl)cc3)[C@H]2C1=O,.,.,.,.,.,i,.,.,.
COc1cc(CNC(=O)c2cccc(COc3ccc(Cl)cc3)c2)cc(OC)c1,9,-11,i,i,i,i,.,.,.
COC(=O)c1sccc1NC(=O)Nc1cccc([N+](=O)[O-])c1,52,-11,i,i,i,i,.,.,.
COc1ccc(C)cc1NC1=C(Cl)C(=O)N(C2CCCCC2)C1=O,26,-10,i,-17*,i,i,64%*,i,44%*
O=C(NCCc1ccccc1)C(=O)NC1CCCCC1,-13,-1,i,i,i,i,.,.,.
Fc1cccc(Cl)c1CSc1ccc(-c2cccnc2)nn1,-20,-8,i,-11*,i,i,33%*,i,i
Cc1cc[n+](CC(=O)Nc2ccccc2)cc1,30,4,i,i,i,i,.,.,.
O=S(=O)(O)c1ccc(NN=Cc2ccccc2O)cc1,.,.,.,.,.,i,.,.,.
CCCc1nnc(NC(=O)C2CCN(C(=O)c3ccco3)CC2)s1,39,-5,i,i,i,i,.,.,.
COc1ccc(C2c3ccc(O)cc3Oc3ncn(CCN4CCOCC4)c(=N)c32)cc1OC (configuration not stated),23,-10,i,i,i,i,.,.,.
Cc1ccc(S(=O)(=O)N[C@H](C(=O)OCC(=O)NC(=O)c2cccn2C)C(C)C)cc1,.,.,.,.,.,i,.,.,.
